Assay results from different studies.
Serine protease HTRA1 S328A: Serine protease HTRA1 (Homo sapiens, UniProt Q92743, S328A)
TMEM97: Sigma intracellular receptor 2 (TMEM97, Homo sapiens, UniProt Q5BJF2)
tspO: tspO (Cereibacter sphaeroides, UniProt Q9RFC8)

With `NC[C@@H]1[C@H]2CN3C(=O)c4cccn4[C@@H]4NC(N)=N[C@@]43[C@@H]2[C@]2(N=C(N)N[C@H]2O)[C@H]1Cl` (racemic) the IC50 was 4800 nM (Proteasome subunit beta type-8, chymotrypsin-like site (PSMB8, Homo sapiens, UniProt P28062); enzyme activity, inhibitor).
With `CC(C)C[C@H](NC(=O)[C@H](CC(=O)O)NC(=O)[C@H](CC(=O)O)NC(=O)[C@H](CC(=O)O)NC(=O)[C@@H](NC(=O)[C@H](Cc1c[nH]c2ccccc12)NC(=O)[C@@H](N)CCC(=O)O)[C@@H](C)O)C(=O)N[C@@H](CO)C(=O)N[C@H](C(=O)N[C@@H](CC(=O)O)C(=O)N[C@@H](C)C(=O)O)C(C)C` the Kd was 25600 nM (Serine protease HTRA1 S328A; binding, ITC; pH 8).
The Ki of `Cc1cccc(CN2CCN(C(c3ccccc3)c3ccc(Cl)cc3)CC2)c1` (centres unmarked) is reported as greater than 10000 nM (TMEM97; ligand displacement, radioligand).
`C=CC1=C(C)/C(=C/c2[nH]c(Cc3[nH]c(/C=C4\NC(=O)C(C)=C4C=C)c(C)c3CCC(=O)O)c(CCC(=O)O)c2C)NC1=O` gave a Kd of 4700 nM (tspO; binding, fluorescence).
`CN(CCCN1c2ccccc2CCc2ccccc21)CC(=O)c1ccc(Cl)cc1` has a Ki of 2010 nM (TMEM97; ligand displacement, radioligand).
`CC[C@H](C)[C@H](NC(=O)[C@H](Cc1ccccc1)NC(=O)[C@H](CC(=O)O)NC(=O)[C@H](CCCNC(=N)N)NC(=O)[C@@H](NC(=O)[C@H](C)NC(=O)[C@H](CC(C)C)NC(=O)[C@H](CC(N)=O)NC(=O)[C@H](CC(=O)O)NC(=O)[C@H](CC(C)C)NC(=O)[C@@H](NC(=O)[C@@H](NC(=O)[C@H](CO)NC(=O)[C@H](CCSC)NC(=O)[C@H](CCC(=O)O)NC(=O)[C@H](CC(=O)O)NC(=O)[C@H](CO)NC(=O)[C@H](Cc1ccccc1)NC(=O)[C@H](CO)NC(=O)CNC(=O)[C@H](CC(=O)O)NC(=O)[C@H](C)NC(=O)[C@@H](N)Cc1c[nH]cn1)[C@@H](C)O)[C@@H](C)CC)[C@@H](C)O)C(=O)N[C@@H](CC(N)=O)C(=O)N[C@@H](Cc1c[nH]c2ccccc12)C(=O)N[C@@H](CC(C)C)C(=O)N[C@H](C(=O)N[C@@H](CCC(N)=O)C(=O)N[C@H](C(=O)N[C@@H](CCCCN)C(=O)N[C@H](C(=O)N[C@H](C(=O)N[C@@H](CC(=O)O)C(=O)O)[C@@H](C)O)[C@@H](C)CC)[C@@H](C)O)[C@@H](C)CC` gave an EC50 of greater than 1000 nM (Glucagon receptor (GCGR, Homo sapiens, UniProt P47871); reporter gene, agonist, luciferase).
With `COc1cc(Nc2ncc(F)c(Nc3ccc4c(n3)NC(=O)C(C)(C)O4)n2)cc(OC)c1OC` the IC50 was 158 nM (UDP-glucuronosyltransferase 1A1 (UGT1A1, Homo sapiens, UniProt P22309); enzyme activity, inhibitor).
For `CCCN(CCC)CCc1ccc(OC)c(OCCc2ccccc2)c1`, the Ki was 82.7 nM (TMEM97; ligand displacement, radioligand).
`CCC(C)N(C)C(=O)c1cc2ccccc2c(-c2ccccc2Cl)n1` (centres unmarked) gave a Kd of 10000 nM (tspO; binding, fluorescence).
The Kd of `CC(C)C[C@H](NC(=O)[C@H](CO)NC(=O)[C@H](CCC(=O)O)NC(=O)[C@@H](NC(=O)[C@H](CC(C)C)NC(=O)[C@H](CC(=O)O)NC(=O)[C@H](CC(=O)O)NC(=O)[C@H](CC(=O)O)NC(=O)[C@@H](NC(=O)[C@H](Cc1c[nH]c2ccccc12)NC(=O)[C@@H](N)CCC(=O)O)[C@@H](C)O)C(C)C)C(=O)O` is reported as 39700 nM (Serine protease HTRA1 S328A; binding, ITC; pH 8).
`OCCN1CCN(CCCN2c3ccccc3C=Cc3ccccc32)CC1` has a Ki of 126 nM (TMEM97; ligand displacement, radioligand).
For `CC[C@H](C)[C@H](NC(=O)[C@H](C)NC(=O)[C@H](CCCNC(=N)N)NC(=O)[C@H](CC(C)C)NC(=O)[C@@H](N)Cc1ccccc1)C(=O)N[C@@H](CCCNC(=N)N)C(=O)N1CCC[C@H]1C(=O)N[C@@H](CCCCN)C(=O)O`, the IC50 was 740 nM (B1 bradykinin receptor (Rattus norvegicus, UniProt P97583); ligand displacement, radioligand; cell membranes).
The IC50 of `O=C1Nc2ccccc2/C1=C/c1cn(-c2nc(Cl)nc(N3CCOCC3)n2)c2ccccc12` is reported as 2000 nM (Prostaglandin G/H synthase 2 (PTGS2, Homo sapiens, UniProt P35354); enzyme activity, inhibitor).
`CC(C)C[C@H](NC(=O)[C@H](Cc1ccccc1)NC(=O)c1cnccn1)B(O)O` has an IC50 of 8500 nM (Dipeptidyl peptidase 2 (Homo sapiens, UniProt Q9UHL4); enzyme activity, inhibitor).
For `CC1CCN(CCCC(=O)c2ccc(F)cc2)CC1`, the Ki was 115 nM (TMEM97; ligand displacement, radioligand).
`CC[C@H](C)[C@H](NC(=O)[C@H](Cc1c[nH]c2ccccc12)NC(=O)[C@H](C)NC(=O)[C@H](C)NC(=O)[C@H](Cc1ccc(O)cc1)NC(=O)[C@@H](N)CO)C(=O)N[C@@H](CC(=O)O)C(=O)N[C@H](C(=O)N[C@@H](CCC(=O)O)C(=O)N[C@@H](CO)C(=O)N[C@@H](CC(C)C)C(=O)O)C(C)C` gave a Kd of 43300 nM (Serine protease HTRA1 S328A; binding, ITC; pH 8).
`O=c1c(O)c(-c2ccc(O)c(O)c2)oc2cc(O)ccc12` has a Kd of 940 nM (Ribosomal protein S6 kinase beta-1 (RPS6KB1, Homo sapiens, UniProt P23443); cell-free assay, competition with immobilised ligand).
